Experimental data published in ChEMBL document CHEMBL2010655, “Chemical constituents from the aerial parts of Aster koraiensis with protein glycation and aldose reductase inhibitory activities” (J Nat Prod, 2012).

Tests used:
[1] = Inhibition of advanced glycation end-products formation after 14 days by spectrofluorimetry; assay type: physicochemical
Method in brief: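 Glycation end-product formation measured by an established literature method. Fluorescent reaction products read spectrofluorometrically after a 14-day incubation. Aminoguanidine served as the positive control. Triplicate experiments, reported as mean ± SD. IC50 calculated from the dose–inhibition curve.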

[2] = target: Aldo-keto reductase family 1 member B1 (Rattus norvegicus, UniProt P07943); assay: Inhibition of Sprague-Dawley rat lens aldose reductase

| Structure (SMILES) | IC50 [1] [µM] | IC50 [2] [µM] |
| --- | --- | --- |
| O=C(/C=C/c1ccc(O)c(O)c1)O[C@@H]1C[C@](O)(C(=O)O)C[C@@H](O)[C@H]1O [CHLOROGENIC ACID] | > 50 | 0.95 |
| C=CCCCCC/C=C/[C@H](O)C#CC#C[C@@H](O)[C@H](C)O [GYMNASTERKOREAYNE E] | > 50 | > 30 |
| O=C(/C=C/c1ccc(O)c(O)c1)O[C@H]1[C@H](O)C[C@](O)(C(=O)O)C[C@H]1OC(=O)/C=C/c1ccc(O)c(O)c1 | 6.4 | 2.3 |
| COc1cc(-c2oc3cc(O)cc(O)c3c(=O)c2O[C@@H]2O[C@H](CO[C@@H]3O[C@@H](C)[C@H](O)[C@@H](O)[C@H]3O)[C@@H](O)[C@H](O)[C@H]2O)ccc1O [NARCISSIN] | > 50 | 12.1 |
| CC(/C=C1\SC(=S)N(CC(=O)O)C1=O)=C\c1ccccc1 | > 50 |  |
| COc1cc(-c2oc3cc(O)cc(O)c3c(=O)c2O[C@@H]2O[C@H](CO)[C@@H](O)[C@H](O)[C@H]2O)ccc1O (stereo in doubt; 7) | 44.4 | 9.3 |
| C[C@@H]1O[C@@H](OC[C@H]2O[C@@H](Oc3c(-c4ccc(O)cc4)oc4cc(O)cc(O)c4c3=O)[C@H](O)[C@@H](O)[C@@H]2O)[C@H](O)[C@H](O)[C@H]1O [NICOTIFLOROSIDE] | > 50 | 11.3 |
| CC[C@H](/C=C/[C@@H](C)[C@H]1CC[C@H]2C3=CC[C@H]4C[C@@H](O)CC[C@]4(C)[C@H]3CC[C@]12C)C(C)C | > 50 | > 30 |
| O=c1c(O[C@@H]2OC[C@H](O)[C@H](O)[C@H]2O)c(-c2ccc(O)c(O)c2)oc2cc(O)cc(O)c12 [GUAJAVERIN] | 9 | 0.32 |
| CC1=CC[C@H](O)[C@]2(C)[C@H]1[C@@H](O[C@@H]1O[C@H](CO)[C@@H](O)[C@H](O)[C@H]1O)[C@H](C(C)(C)O)C[C@H]2OC(=O)/C=C/c1ccc(O)cc1 | > 50 | > 30 |
| O=c1c(O[C@@H]2O[C@H](CO)[C@@H](O)[C@H](O)[C@H]2O)c(-c2ccc(O)c(O)c2)oc2cc(O)cc(O)c12 [ISOQUERCETIN] | 9.2 | 4.4 |
| C/C=C/C#CC#CCCCO[C@@H]1O[C@H](CO)[C@@H](O)[C@H](O)[C@H]1O | > 50 | > 30 |
| CC[C@H](CC[C@@H](C)[C@H]1CC[C@H]2[C@@H]3CC=C4C[C@@H](O[C@@H]5O[C@H](CO)[C@@H](O)[C@H](O)[C@H]5O)CC[C@]4(C)[C@H]3CC[C@]12C)C(C)C [SITOGLUSIDE] | > 50 | > 30 |
| C/C=C/C#CC#C[C@H](O)CCO [GYMNASTERKOREAYNE A] | > 50 | > 30 |
| C=C(CO[C@@H]1O[C@H](CO)[C@@H](O)[C@H](O)[C@H]1O)[C@H]1Oc2cc(C(C)=O)c(O)cc2[C@@H]1OC | > 50 | > 30 |
| C=CCc1ccc(O[C@@H]2O[C@H](CO)[C@@H](O)[C@H](O)[C@H]2O)c(OC)c1 [CITRUSIN C] | > 50 | > 30 |
| N=C(N)NN [PIMAGEDINE] | 966 | > 30 |
| O=C(/C=C/c1ccc(O)c(O)c1)O[C@@H]1C[C@](O)(C(=O)O)C[C@@H](OC(=O)/C=C/c2ccc(O)c(O)c2)[C@H]1O | 6.6 |  |
| CC1=CC[C@@H](O)[C@]2(C)[C@@H](OC(=O)/C=C/c3ccc(O)cc3)C[C@@H](C(C)C)[C@@H](O[C@@H]3O[C@H](CO)[C@@H](O)[C@H](O)[C@H]3O)[C@@H]12 | > 50 | > 30 |
